The text below walks through data of ChEMBL document CHEMBL3286162, “Synthesis and anticancer activity of novel quinoline-docetaxel analogues” (Bioorg Med Chem Lett, 2014).

Structures are written as SMILES.

In experiment [1] the test system is HeLa. Briefly: Antiproliferative against human HeLa cells after 72 hrs by MTT assay. In kind it is functional, cell-based. Summed up:
(§1)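 MTT cytotoxicity assay with 72 h continuous exposure of cells to test compounds, run alongside docetaxel as positive control. The panel comprised four parental human cancer lines (HeLa, A549, A2780, MCF-7) and two drug-resistant sublines (A2780-MDR, MCF-7-MDR).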
In general terms: Tetrazolium assays rely on reduction of a dye to a coloured formazan, in cell work by metabolically active cells.

Experiment [2] has as its system A549. Description: Antiproliferative against human A549 cells after 72 hrs by MTT assay. It counts as functional, cell-based. The following applies: A549, 72 h. Summed up:
as §1

Experiment [3] relates to A2780. Description: Antiproliferative against human A2780 cells after 72 hrs by MTT assay. In kind it is functional, cell-based. The following applies: A2780, 72 h. An outline of the steps:
as §1

The test system of experiment [4] is A2780. Briefly: Antiproliferative against multidrug-resistant human A2780 cells after 72 hrs by MTT assay. In kind it is functional, cell-based. The following applies: A2780, 72 h. An outline of the steps:
as §1

Experiment [5] has as its system MCF7. Description: Antiproliferative against human MCF7 cells after 72 hrs by MTT assay. As to conditions: MCF7, 72 h. In kind it is functional, cell-based. An outline of the steps: as §1
The subject of experiment [6] is MCF7. Briefly: Antiproliferative against multidrug-resistant human MCF7 cells after 72 hrs by MTT assay. In kind it is functional, cell-based. The following applies: MCF7, 72 h. Summed up:
as §1

For experiment [7], the system named is MCF7. Description: Ratio of docetaxel IC50 to compound IC50 for human MCF7 cells after 72 hrs by MTT assay. In kind it is functional.
Experiment [8] concerns MCF7. Briefly: Ratio of docetaxel IC50 to compound IC50 for multidrug-resistant human MCF7 cells after 72 hrs by MTT assay. It counts as functional.
The test system of experiment [9] is A549. Description: Ratio of docetaxel IC50 to compound IC50 for human A549 cells after 72 hrs by MTT assay. In kind it is functional.
For experiment [10], the system named is A2780. Briefly: Ratio of docetaxel IC50 to compound IC50 for human A2780 cells after 72 hrs by MTT assay. It counts as functional.
In experiment [11] the test system is HeLa. Description: Ratio of docetaxel IC50 to compound IC50 for human HeLa cells after 72 hrs by MTT assay. It counts as functional.

Consider `CC(=O)O[C@@]12CO[C@@H]1C[C@H](O)[C@@]1(C)C(=O)[C@H](O)C3=C(C)[C@@H](OC(=O)[C@H](OC(=O)c4ccc5ccccc5n4)[C@@H](NC(=O)OC(C)(C)C)c4ccccc4)C[C@@](O)([C@@H](OC(=O)c4ccccc4)[C@H]21)C3(C)C`, for which the IC50 (in general, the point on the concentration scale where inhibition reaches its midpoint) in the experiment on HeLa [1] came to 30.7 nM; in the experiment on A549 [2], 38.2 nM; in the experiment with A2780 [3], 35 nM; in the experiment with A2780 [4], 33.2 nM; in the experiment on MCF7 [5], 26.4 nM; in the experiment with MCF7 [6], 9.3 nM.

As to `CC(=O)O[C@@]12CO[C@@H]1C[C@H](O)[C@@]1(C)C(=O)[C@H](O)C3=C(C)[C@@H](OC(=O)[C@H](OC(=O)c4cnc5ccccc5c4)[C@@H](NC(=O)OC(C)(C)C)c4ccccc4)C[C@@](O)([C@@H](OC(=O)c4ccccc4)[C@H]21)C3(C)C`, the IC50 with HeLa [1] was determined as 41 nM; in the experiment on A549 [2], 41.2 nM; with A2780 [3], 44.8 nM; in the experiment with A2780 [4] it was 34.9 nM; in the experiment with MCF7 [5], 17.8 nM; with MCF7 [6], 36.3 nM. For the same molecule, in the experiment with MCF7 [7], the “Ratio IC50” value turned out to be 2.

As to `CC(=O)O[C@@]12CO[C@@H]1C[C@H](O)[C@@]1(C)C(=O)[C@H](O)C3=C(C)[C@@H](OC(=O)[C@H](OC(=O)c4ccc5ncccc5c4)[C@@H](NC(=O)OC(C)(C)C)c4ccccc4)C[C@@](O)([C@@H](OC(=O)c4ccccc4)[C@H]21)C3(C)C`, the IC50 with HeLa [1] stood at 34.6 nM; in the experiment on A549 [2], 38.8 nM; with A2780 [3] it was 23.1 nM; with A2780 [4], 30.2 nM; in the experiment with MCF7 [5], 30.7 nM; in the experiment on MCF7 [6], 8.8 nM. In the experiment with MCF7 [8], the “Ratio IC50” value was determined as 20.

With `CC(=O)O[C@@]12CO[C@@H]1C[C@H](O)[C@@]1(C)C(=O)[C@H](O)C3=C(C)[C@@H](OC(=O)[C@H](OC(=O)c4nccc5ccccc45)[C@@H](NC(=O)OC(C)(C)C)c4ccccc4)C[C@@](O)([C@@H](OC(=O)c4ccccc4)[C@H]21)C3(C)C`, the IC50 in the experiment on HeLa [1] worked out at 33.2 nM; in the experiment on A549 [2], 28.1 nM; with A2780 [3] it was 49.3 nM; with A2780 [4], 12.2 nM; in the experiment with MCF7 [5], 16.8 nM; with MCF7 [6], 17.8 nM.

Regarding `COc1cc(C(=O)O[C@@H](C(=O)O[C@H]2C[C@@]3(O)[C@@H](OC(=O)c4ccccc4)[C@@H]4[C@]5(OC(C)=O)CO[C@@H]5C[C@H](O)[C@@]4(C)C(=O)[C@H](O)C(=C2C)C3(C)C)[C@@H](NC(=O)OC(C)(C)C)c2ccccc2)nc2ccccc12`, the IC50 in the experiment on HeLa [1] stood at 39 nM; in the experiment on A549 [2] it was 33.4 nM; in the experiment on A2780 [3], 32.9 nM; in the experiment on A2780 [4] it was 43.9 nM; in the experiment on MCF7 [5] it was 12.8 nM; in the experiment with MCF7 [6], 25.6 nM. In addition, in the experiment with MCF7 [7], the “Ratio IC50” value turned out to be 2.

Take `CC(=O)O[C@@]12CO[C@@H]1C[C@H](O)[C@@]1(C)C(=O)[C@H](O)C3=C(C)[C@@H](OC(=O)[C@H](OC(=O)c4cc(-c5ccccc5)nc5ccccc45)[C@@H](NC(=O)OC(C)(C)C)c4ccccc4)C[C@@](O)([C@@H](OC(=O)c4ccccc4)[C@H]21)C3(C)C`: the IC50 was 19.3 nM with HeLa [1]; 16 nM with A549 [2]; 41.6 nM with A2780 [3]; 32.5 nM with A2780 [4]; 39.8 nM in the experiment on MCF7 [5]; 28.4 nM with MCF7 [6]. For the same molecule, the “Ratio IC50” value in the experiment with A549 [9] came to 2.

With `CC(=O)O[C@@]12CO[C@@H]1C[C@H](O)[C@@]1(C)C(=O)[C@H](O)C3=C(C)[C@@H](OC(=O)[C@H](OC(=O)c4cn(C5CC5)c5cc(Cl)c(F)cc5c4=O)[C@@H](NC(=O)OC(C)(C)C)c4ccccc4)C[C@@](O)([C@@H](OC(=O)c4ccccc4)[C@H]21)C3(C)C`, the IC50 amounted to 32.6 nM in the experiment on HeLa [1]; 38.5 nM in the experiment on A549 [2]; 45.3 nM in the experiment on A2780 [3]; 29.7 nM with A2780 [4]; 42 nM in the experiment on MCF7 [5]; 21.2 nM in the experiment on MCF7 [6].

For `CC(=O)O[C@H]1C(=O)[C@@]2(C)[C@H]([C@H](OC(=O)c3ccccc3)[C@]3(O)C[C@H](OC(=O)[C@H](OC(=O)c4ccc5ccccc5n4)[C@@H](NC(=O)OC(C)(C)C)c4ccccc4)C(C)=C1C3(C)C)[C@]1(OC(C)=O)CO[C@@H]1C[C@@H]2O`, the 50% inhibitory concentration (IC50) was 19.9 nM with HeLa [1]; 27.1 nM in the experiment on A549 [2]; 45.7 nM in the experiment with A2780 [3]; 29.8 nM in the experiment with A2780 [4]; 37.3 nM with MCF7 [5]; 24.1 nM with MCF7 [6].

On to `CC(=O)O[C@H]1C(=O)[C@@]2(C)[C@H]([C@H](OC(=O)c3ccccc3)[C@]3(O)C[C@H](OC(=O)[C@H](OC(=O)c4cnc5ccccc5c4)[C@@H](NC(=O)OC(C)(C)C)c4ccccc4)C(C)=C1C3(C)C)[C@]1(OC(C)=O)CO[C@@H]1C[C@@H]2O`, for which the IC50 with HeLa [1] is 36.3 nM; in the experiment with A549 [2], 41 nM; with A2780 [3], 34.2 nM; in the experiment on A2780 [4], 29 nM; with MCF7 [5] it was 43.3 nM; with MCF7 [6] it was 37.8 nM.

In the case of `CC(=O)O[C@H]1C(=O)[C@@]2(C)[C@H]([C@H](OC(=O)c3ccccc3)[C@]3(O)C[C@H](OC(=O)[C@H](OC(=O)c4ccc5ncccc5c4)[C@@H](NC(=O)OC(C)(C)C)c4ccccc4)C(C)=C1C3(C)C)[C@]1(OC(C)=O)CO[C@@H]1C[C@@H]2O`, the IC50 in the experiment on HeLa [1] turned out to be 18.5 nM; with A549 [2] it was 28.4 nM; with A2780 [3] it was 16.3 nM; in the experiment on A2780 [4], 35.1 nM; in the experiment with MCF7 [5], 29.8 nM; in the experiment on MCF7 [6] it was 35.7 nM. In addition, the “Ratio IC50” value in the experiment with A2780 [10] is listed as 2.

`CC(=O)O[C@H]1C(=O)[C@@]2(C)[C@H]([C@H](OC(=O)c3ccccc3)[C@]3(O)C[C@H](OC(=O)[C@H](OC(=O)c4nccc5ccccc45)[C@@H](NC(=O)OC(C)(C)C)c4ccccc4)C(C)=C1C3(C)C)[C@]1(OC(C)=O)CO[C@@H]1C[C@@H]2O`: the IC50 was determined as 41.2 nM with HeLa [1]; 35.3 nM in the experiment with A549 [2]; 16.9 nM with A2780 [3]; 18.6 nM with A2780 [4]; 26.6 nM in the experiment on MCF7 [5]; 45.9 nM in the experiment with MCF7 [6]. The “Ratio IC50” value in the experiment on A2780 [10] worked out at 2.

For `COc1cc(C(=O)O[C@@H](C(=O)O[C@H]2C[C@@]3(O)[C@@H](OC(=O)c4ccccc4)[C@@H]4[C@]5(OC(C)=O)CO[C@@H]5C[C@H](O)[C@@]4(C)C(=O)[C@H](OC(C)=O)C(=C2C)C3(C)C)[C@@H](NC(=O)OC(C)(C)C)c2ccccc2)nc2ccccc12`, the 50% inhibitory concentration (IC50) with HeLa [1] is 34.9 nM; in the experiment with A549 [2], 32.3 nM; in the experiment with A2780 [3], 30.1 nM; with A2780 [4] it was 21.3 nM; in the experiment with MCF7 [5], 47.6 nM; in the experiment with MCF7 [6], 18.2 nM.

On to `CC(=O)O[C@H]1C(=O)[C@@]2(C)[C@H]([C@H](OC(=O)c3ccccc3)[C@]3(O)C[C@H](OC(=O)[C@H](OC(=O)c4cc(-c5ccccc5)nc5ccccc45)[C@@H](NC(=O)OC(C)(C)C)c4ccccc4)C(C)=C1C3(C)C)[C@]1(OC(C)=O)CO[C@@H]1C[C@@H]2O`, for which the IC50 in the experiment with HeLa [1] is 11.8 nM; in the experiment with A549 [2] it was 42.5 nM; in the experiment with A2780 [3] it was 28.2 nM; in the experiment on A2780 [4], 49.8 nM; in the experiment with MCF7 [5] it was 31.4 nM; in the experiment with MCF7 [6] it was 18.3 nM. Moreover, the “Ratio IC50” value in the experiment with HeLa [11] was 5.

Take `CC(=O)O[C@H]1C(=O)[C@@]2(C)[C@H]([C@H](OC(=O)c3ccccc3)[C@]3(O)C[C@H](OC(=O)[C@H](OC(=O)c4cn(C5CC5)c5cc(Cl)c(F)cc5c4=O)[C@@H](NC(=O)OC(C)(C)C)c4ccccc4)C(C)=C1C3(C)C)[C@]1(OC(C)=O)CO[C@@H]1C[C@@H]2O`: the IC50 in the experiment on HeLa [1] was found to be 25.3 nM; with A549 [2] it was 28.8 nM; in the experiment with A2780 [3], 39.8 nM; with A2780 [4] it was 34.5 nM; in the experiment with MCF7 [5], 30.2 nM; with MCF7 [6], 38.9 nM.

`CC(=O)O[C@@]12CO[C@@H]1C[C@H](O)[C@@]1(C)C(=O)[C@H](O)C3=C(C)[C@@H](OC(=O)[C@H](O)[C@@H](NC(=O)OC(C)(C)C)c4ccccc4)C[C@@](O)([C@@H](OC(=O)c4ccccc4)[C@H]21)C3(C)C` [DOCETAXEL]: the IC50 was 50.1 nM in the experiment with HeLa [1]; 35.2 nM with A549 [2]; 33 nM in the experiment with A2780 [3]; 126 nM with A2780 [4]; 38.5 nM in the experiment on MCF7 [5]; 180 nM with MCF7 [6].
